Assay results taken from article PMC7236545 (Journal of the American Chemical Society, 2020).

Tested on: HCT116 (wild-type APC) cells
Test: Cell viability / toxicity in HCT116
Type: cell-based
Details: Homo sapiens, HCT-116, read-out: IC50 (viability / growth inhibition)
Outline: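 Dose-response toxicity assay of test compound on human HCT116 (APC wild-type) cells. Cells are kept in low-serum medium (0.2% FBS with growth factors), not fully defined medium. IC50 is the concentration that reduces cell viability by 50%.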

Structure (SMILES): CC[C@H](C)C(=O)O[C@H]1CCC=C2C=C[C@H](C)[C@H](CC[C@@H](O)C[C@@H](O)CC(=O)O)[C@H]21 [Compactin, compactin]
- IC50: ~18.6 µM
